Active and inactive are the calls of the source. The rule behind the calls is not given here.
Legend:
J774 [1] = test: Cytotoxicity against mouse J774 cells at 10 uM; format: cell-based; conditions: j774, 10 µM
In short: (§1)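 Irradiated (1000 rad) J774 macrophages plated overnight and infected 2 h with Y strain T. cruzi trypomastigotes. After parasite removal, cultured in RPMI-1640 with compound (n = 3), medium changed every 48 h, for 27 days. Toxicity to host cells (granulation, detachment, death) scored daily by phase-contrast microscopy at 400×.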

[2] = biological target: Tissue-type plasminogen activator (Homo sapiens, UniProt P00750); test: Inhibition of human tPA
In short: (§2)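 Profiling panel run externally as 10-dose, 3-fold serial dilutions of compound. Protease activity followed as a time course of fluorescence increase from a fluorescently labeled peptide substrate. The initial linear slope (signal/min) was analysed.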

[3] = Inhibition of recombinant Trypanosoma brucei rhodesain after 5 mins by spectrofluorimetric analysis
In short: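 Recombinant rhodesain, 4 nM, preincubated 5 min at room temperature with compound (DMSO) in 100 mM sodium acetate pH 5.5, 5 mM DTT, 0.001% Triton X-100. Reaction started with 10 μM Z-Phe-Arg-AMC; rate of AMC fluorescence increase read at ex 355/em 460 nm. IC50 from curve fitting; DMSO-only wells as positive control.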

Cathepsin L2 = biological target: T1, Cathepsin L2 (Homo sapiens, UniProt O60911); test: Inhibition of human Cathepsin V; in short: as §2
T1 sequence (O60911 whole entry): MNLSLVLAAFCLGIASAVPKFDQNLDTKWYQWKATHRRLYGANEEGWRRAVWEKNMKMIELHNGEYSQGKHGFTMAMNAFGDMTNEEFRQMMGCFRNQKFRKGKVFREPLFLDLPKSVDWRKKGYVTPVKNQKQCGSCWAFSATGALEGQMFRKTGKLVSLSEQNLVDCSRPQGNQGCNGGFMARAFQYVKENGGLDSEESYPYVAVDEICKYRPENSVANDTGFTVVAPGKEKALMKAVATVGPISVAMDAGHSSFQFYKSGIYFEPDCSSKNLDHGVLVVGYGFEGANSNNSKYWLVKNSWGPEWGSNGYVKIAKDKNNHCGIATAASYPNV

Pro-cathepsin H = biological target: T2, Pro-cathepsin H (Homo sapiens, UniProt P09668); test: Inhibition of human Cathepsin H; in short: as §2
T2 sequence (P09668 whole entry): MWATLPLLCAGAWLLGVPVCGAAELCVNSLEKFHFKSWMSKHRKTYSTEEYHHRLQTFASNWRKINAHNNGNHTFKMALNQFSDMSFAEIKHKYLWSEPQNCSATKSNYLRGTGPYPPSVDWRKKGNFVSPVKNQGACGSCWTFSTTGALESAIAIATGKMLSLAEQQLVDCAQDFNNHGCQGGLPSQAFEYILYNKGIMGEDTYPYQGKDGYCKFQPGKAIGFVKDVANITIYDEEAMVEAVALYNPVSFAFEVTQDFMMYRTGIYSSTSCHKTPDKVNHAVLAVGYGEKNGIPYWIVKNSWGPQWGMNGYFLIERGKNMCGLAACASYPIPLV

Cathepsin S = Cathepsin S (Homo sapiens, UniProt P25774); test: Inhibition of human Cathepsin S; in short: as §2
Caspase-6 = Caspase-6 (Homo sapiens, UniProt P55212); test: Inhibition of human Caspase 6; in short: as §2
Cruzipain [4] = biological target: T3, Cruzipain (Trypanosoma cruzi, UniProt P25779); test: Inhibition of recombinant Trypanosoma cruzi cruzain after 5 mins by spectrofluorimetric analysis
In short: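 Recombinant cruzain at 4 nM (activated procruzain, anion-exchange purified) in 100 mM sodium acetate pH 5.5, 5 mM DTT, 0.001% Triton X-100. Preincubated 5 min at room temperature with compound in DMSO, then Z-Phe-Arg-AMC 10 μM. Fluorescence rate read at ex 355/em 460 nm; DMSO controls; IC50 by curve fitting.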

Cruzipain [5] = biological target: T3, Cruzipain; test: Inhibition of Trypanosoma cruzi cruzain after 15 mins; conditions: read-out: IC50
In short: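 Cruzain at 1.5 nM final in 100 mM acetate pH 5.5, 5 mM DTT, 0.01% Triton X-100; compounds as serial 2-fold dilutions pin-transferred in DMSO. 15 min room-temperature preincubation, then Z-FR-AMC 2 μM final. Kinetic fluorescence read at ex 340/em 450 nm. Percent inhibition from the first 60 s signal change versus no-enzyme and uninhibited controls (48 wells each).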

Cathepsin Z = Cathepsin Z (Homo sapiens, UniProt Q9UBR2); test: Inhibition of human Cathepsin X/Z; in short: as §2
Caspase-14 = Caspase-14 (Homo sapiens, UniProt P31944); test: Inhibition of human Caspase 14; in short: as §2
Trypanosoma cruzi [6] = test: Antitrypanosomal activity against Trypanosoma cruzi Y trypomastigotes infected in mouse J774 cells at 1 uM after 27 days medium replaced every 48 hrs; format: functional, organism-based
In short: (§3)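 Irradiated (1000 rad) J774 macrophages plated overnight, infected 2 h with Y strain trypomastigotes, parasites removed, then cultured in RPMI-1640 with compound (n = 3); untreated infected and 10 μM K777 controls per experiment. Medium replaced every 48 h over 27 days; daily phase-contrast microscopy (400×) for free trypomastigotes and host toxicity; cultures kept 14 further days to confirm cure.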

Procathepsin L = Procathepsin L (Homo sapiens, UniProt P07711); test: Inhibition of human Cathepsin L; in short: as §2
Cathepsin K = biological target: T4, Cathepsin K (Homo sapiens, UniProt P43235); test: Inhibition of human Cathepsin K/O2; in short: as §2
T4 sequence (P43235 whole entry): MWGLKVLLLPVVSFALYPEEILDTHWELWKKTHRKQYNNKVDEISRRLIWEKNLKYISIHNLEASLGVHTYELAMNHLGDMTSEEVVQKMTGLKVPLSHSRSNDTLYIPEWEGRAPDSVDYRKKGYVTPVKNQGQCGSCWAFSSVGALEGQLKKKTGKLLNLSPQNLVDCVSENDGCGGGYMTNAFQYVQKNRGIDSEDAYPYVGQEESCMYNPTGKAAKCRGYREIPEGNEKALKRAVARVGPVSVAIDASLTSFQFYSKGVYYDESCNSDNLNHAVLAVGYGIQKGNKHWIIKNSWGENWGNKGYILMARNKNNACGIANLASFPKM

Papain = biological target: T5, Papain (Carica papaya, UniProt P00784); test: Inhibition of papaya papain; in short: as §2
T5 sequence (P00784 whole entry): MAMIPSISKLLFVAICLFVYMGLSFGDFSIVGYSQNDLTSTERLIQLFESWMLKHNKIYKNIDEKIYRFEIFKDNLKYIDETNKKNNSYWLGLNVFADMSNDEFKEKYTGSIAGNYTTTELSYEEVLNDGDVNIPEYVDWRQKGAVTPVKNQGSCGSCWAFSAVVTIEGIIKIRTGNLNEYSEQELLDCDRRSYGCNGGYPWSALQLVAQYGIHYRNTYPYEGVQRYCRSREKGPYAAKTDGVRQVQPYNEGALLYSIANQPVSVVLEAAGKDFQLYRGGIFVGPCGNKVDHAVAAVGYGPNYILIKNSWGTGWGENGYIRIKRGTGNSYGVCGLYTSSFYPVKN

Trypanosoma cruzi [7] = test: Antitrypanosomal activity against Trypanosoma cruzi Y trypomastigotes infected in mouse J774 cells at 5 uM after 27 days medium replaced every 48 hrs; format: functional, organism-based; in short: as §3
Canis familiaris = species on record: Canis familiaris; test: Toxicity in dog; format: organism-based, Canis lupus familiaris; conditions: in vivo
Mus musculus = species on record: Mus musculus; test: Toxicity in mouse; format: organism-based; conditions: in vivo
[8] = Inhibition of recombinant Trypanosoma brucei cathepsin B after 5 mins by spectrofluorimetric analysis
In short: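 Recombinant TbCatB at 258 nM in 100 mM sodium acetate pH 5.5, 5 mM DTT, 0.001% Triton X-100, preincubated with compound in DMSO for 5 min at room temperature. Z-Phe-Arg-AMC 10 μM added to start. Rate of fluorescence rise read at ex 355/em 460 nm; DMSO control wells; IC50 from curve fitting.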

Rattus norvegicus = species on record: Rattus norvegicus; test: Toxicity in rat; format: organism-based; conditions: in vivo
Trypanosoma cruzi [9] = test: Antitrypanosomal activity against Trypanosoma cruzi Y trypomastigotes infected in mouse J774 cells at 10 uM after 27 days medium replaced every 48 hrs; format: functional, organism-based; in short: as §3
Dipeptidyl peptidase 1 = Dipeptidyl peptidase 1 (Homo sapiens, UniProt P53634); test: Inhibition of human Cathepsin C; in short: as §2
[10] = biological target: Disintegrin and metalloproteinase domain-containing protein 17 (Homo sapiens, UniProt P78536); test: Inhibition of human TACE; in short: as §2
[11] = Inhibition of human Proteinase A; in short: as §2
Cathepsin B = Cathepsin B (Homo sapiens, UniProt P07858); test: Inhibition of human Cathepsin B; in short: as §2
[12] = biological target: Matrix metalloproteinase-14 (Homo sapiens, UniProt P50281); test: Inhibition of human MMP14; in short: as §2
Proteinase K = Proteinase K (Engyodontium album, UniProt P06873); test: Inhibition of human Proteinase K; set-up: species or system Parengyodontium album; in short: as §2
Kallikrein-4 = Kallikrein-4 (Homo sapiens, UniProt Q9Y5K2); test: Inhibition of human Kallikrein 4; in short: as §2
Beta-secretase 1 = Beta-secretase 1 (Homo sapiens, UniProt P56817); test: Inhibition of human BACE1; in short: as §2
Caspase-4 = Caspase-4 (Homo sapiens, UniProt P49662); test: Inhibition of human Caspase 4; in short: as §2
Caspase-5 = Caspase-5 (Homo sapiens, UniProt P51878); test: Inhibition of human Caspase 5; in short: as §2
J774 [13] = test: Cytotoxicity against mouse J774 cells at 5 uM; format: cell-based; conditions: j774, 5 µM; in short: as §1
Cathepsin G = Cathepsin G (Homo sapiens, UniProt P08311); test: Inhibition of human Cathepsin G; in short: as §2
[14] = Inhibition of human Chymotrypsin; in short: as §2
Neutrophil elastase = Neutrophil elastase (Homo sapiens, UniProt P08246); test: Inhibition of human Elastase; in short: as §2
Cruzipain [15] = biological target: T3, Cruzipain; test: Competitive inhibition of recombinant Trypanosoma cruzi cruzain by Lineweaver-Burke plot analysis
Caspase-1 = Caspase-1 (Homo sapiens, UniProt P29466); test: Inhibition of human Caspase 1; in short: as §2
[16] = Inhibition of human CCC1s; in short: as §2

Procathepsin L, sequence (P07711 whole entry): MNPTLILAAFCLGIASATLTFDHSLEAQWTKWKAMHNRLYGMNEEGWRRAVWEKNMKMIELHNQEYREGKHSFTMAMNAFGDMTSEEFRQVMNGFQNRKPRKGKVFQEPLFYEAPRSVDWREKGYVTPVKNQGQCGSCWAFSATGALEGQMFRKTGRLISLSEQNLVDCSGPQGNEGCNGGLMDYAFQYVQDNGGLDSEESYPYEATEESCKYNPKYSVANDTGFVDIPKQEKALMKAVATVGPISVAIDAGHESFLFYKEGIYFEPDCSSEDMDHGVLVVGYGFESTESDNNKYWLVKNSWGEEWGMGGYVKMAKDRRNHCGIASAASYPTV
Cathepsin Z, sequence (Q9UBR2 whole entry): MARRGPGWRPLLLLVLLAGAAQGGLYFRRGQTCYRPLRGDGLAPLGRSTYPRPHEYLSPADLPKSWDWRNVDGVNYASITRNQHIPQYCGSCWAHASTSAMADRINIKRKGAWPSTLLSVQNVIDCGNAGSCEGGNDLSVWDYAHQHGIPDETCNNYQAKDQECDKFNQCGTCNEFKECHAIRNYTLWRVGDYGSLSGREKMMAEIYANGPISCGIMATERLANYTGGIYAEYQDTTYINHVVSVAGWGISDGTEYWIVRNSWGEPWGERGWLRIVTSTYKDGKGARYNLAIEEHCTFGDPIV
T3 sequence (P25779 whole entry): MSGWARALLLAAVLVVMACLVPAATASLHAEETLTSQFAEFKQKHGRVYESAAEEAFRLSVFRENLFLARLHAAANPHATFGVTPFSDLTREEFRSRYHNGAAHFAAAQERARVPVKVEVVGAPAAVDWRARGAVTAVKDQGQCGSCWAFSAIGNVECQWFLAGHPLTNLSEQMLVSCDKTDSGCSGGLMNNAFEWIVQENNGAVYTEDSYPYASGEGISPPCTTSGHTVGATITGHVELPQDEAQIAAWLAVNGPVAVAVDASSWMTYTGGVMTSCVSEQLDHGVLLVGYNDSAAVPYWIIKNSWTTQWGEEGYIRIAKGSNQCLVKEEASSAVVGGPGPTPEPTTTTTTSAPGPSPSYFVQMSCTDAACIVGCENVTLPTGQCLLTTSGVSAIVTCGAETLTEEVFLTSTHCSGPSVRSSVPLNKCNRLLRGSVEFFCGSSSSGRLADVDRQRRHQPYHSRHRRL
Cathepsin S, sequence (P25774 whole entry): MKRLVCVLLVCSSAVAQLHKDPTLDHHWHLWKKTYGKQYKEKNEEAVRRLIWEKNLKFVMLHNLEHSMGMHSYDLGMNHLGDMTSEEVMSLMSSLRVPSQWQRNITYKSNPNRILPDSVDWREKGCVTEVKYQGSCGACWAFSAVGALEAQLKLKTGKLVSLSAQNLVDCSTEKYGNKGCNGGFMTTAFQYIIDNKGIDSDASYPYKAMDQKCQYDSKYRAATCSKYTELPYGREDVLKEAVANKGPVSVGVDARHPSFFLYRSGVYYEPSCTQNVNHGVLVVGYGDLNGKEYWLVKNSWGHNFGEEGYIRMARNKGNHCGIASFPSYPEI
Caspase-6, sequence (P55212 24-179 limits assumed): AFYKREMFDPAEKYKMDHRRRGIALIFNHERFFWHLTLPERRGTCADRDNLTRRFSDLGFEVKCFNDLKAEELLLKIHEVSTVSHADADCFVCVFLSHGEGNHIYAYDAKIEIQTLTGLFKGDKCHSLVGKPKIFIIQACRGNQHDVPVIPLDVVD
Caspase-6, sequence (P55212 194-293 limits assumed): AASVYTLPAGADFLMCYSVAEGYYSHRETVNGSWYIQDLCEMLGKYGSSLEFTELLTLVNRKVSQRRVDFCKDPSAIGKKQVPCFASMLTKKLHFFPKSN
Tissue-type plasminogen activator, sequence (P00750 whole entry): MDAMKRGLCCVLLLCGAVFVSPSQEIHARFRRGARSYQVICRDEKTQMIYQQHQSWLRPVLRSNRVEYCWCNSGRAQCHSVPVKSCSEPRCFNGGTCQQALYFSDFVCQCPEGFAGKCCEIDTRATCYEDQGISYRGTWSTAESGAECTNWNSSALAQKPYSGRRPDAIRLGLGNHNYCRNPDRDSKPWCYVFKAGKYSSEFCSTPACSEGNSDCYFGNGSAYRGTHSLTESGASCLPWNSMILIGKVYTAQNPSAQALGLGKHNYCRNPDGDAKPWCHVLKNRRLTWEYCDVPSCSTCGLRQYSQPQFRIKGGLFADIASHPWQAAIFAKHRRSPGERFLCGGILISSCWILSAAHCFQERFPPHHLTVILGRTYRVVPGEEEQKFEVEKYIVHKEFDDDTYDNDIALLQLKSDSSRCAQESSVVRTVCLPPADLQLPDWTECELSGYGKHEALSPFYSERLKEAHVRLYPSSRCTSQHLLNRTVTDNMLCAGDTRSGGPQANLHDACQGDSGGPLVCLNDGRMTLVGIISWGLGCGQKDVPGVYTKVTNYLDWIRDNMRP
Caspase-14, sequence (P31944 6-146 limits assumed): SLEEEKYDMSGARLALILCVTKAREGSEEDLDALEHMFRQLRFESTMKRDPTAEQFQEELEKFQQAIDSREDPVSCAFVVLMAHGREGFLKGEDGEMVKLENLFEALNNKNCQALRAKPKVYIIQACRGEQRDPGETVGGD
Caspase-14, sequence (P31944 153-242 limits assumed): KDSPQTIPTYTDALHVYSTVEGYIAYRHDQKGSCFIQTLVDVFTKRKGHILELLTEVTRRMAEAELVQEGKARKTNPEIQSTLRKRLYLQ
Dipeptidyl peptidase 1, sequence (P53634 25-134 limits assumed): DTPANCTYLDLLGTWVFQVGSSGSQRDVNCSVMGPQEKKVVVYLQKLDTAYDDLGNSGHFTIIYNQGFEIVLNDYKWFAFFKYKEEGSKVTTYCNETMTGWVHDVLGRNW
Dipeptidyl peptidase 1, sequence (P53634 231-394 limits assumed): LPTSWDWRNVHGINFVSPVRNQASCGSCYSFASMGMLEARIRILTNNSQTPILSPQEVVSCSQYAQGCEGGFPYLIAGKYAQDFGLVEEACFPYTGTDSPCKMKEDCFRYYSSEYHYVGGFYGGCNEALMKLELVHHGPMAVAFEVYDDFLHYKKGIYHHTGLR
Dipeptidyl peptidase 1, sequence (P53634 395-463 limits assumed): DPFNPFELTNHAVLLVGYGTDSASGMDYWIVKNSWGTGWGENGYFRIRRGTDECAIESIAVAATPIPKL
Caspase-4, sequence (P49662 81-270 limits assumed): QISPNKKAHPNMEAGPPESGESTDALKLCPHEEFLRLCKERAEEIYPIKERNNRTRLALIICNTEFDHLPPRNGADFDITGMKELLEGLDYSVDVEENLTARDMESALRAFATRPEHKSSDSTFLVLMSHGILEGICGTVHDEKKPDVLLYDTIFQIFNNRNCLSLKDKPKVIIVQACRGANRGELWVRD
Caspase-4, sequence (P49662 290-377 limits assumed): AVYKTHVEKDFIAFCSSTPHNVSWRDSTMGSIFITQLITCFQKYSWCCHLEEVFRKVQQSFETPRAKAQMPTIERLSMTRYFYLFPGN
Kallikrein-4, sequence (Q9Y5K2 whole entry): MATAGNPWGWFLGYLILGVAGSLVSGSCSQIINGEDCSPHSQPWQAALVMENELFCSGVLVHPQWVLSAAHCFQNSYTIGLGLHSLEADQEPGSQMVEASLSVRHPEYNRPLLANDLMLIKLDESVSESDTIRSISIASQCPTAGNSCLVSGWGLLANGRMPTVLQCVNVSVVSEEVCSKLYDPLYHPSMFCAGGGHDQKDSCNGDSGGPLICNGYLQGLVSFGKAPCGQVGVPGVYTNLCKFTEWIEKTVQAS
Proteinase K, sequence (P06873 whole entry): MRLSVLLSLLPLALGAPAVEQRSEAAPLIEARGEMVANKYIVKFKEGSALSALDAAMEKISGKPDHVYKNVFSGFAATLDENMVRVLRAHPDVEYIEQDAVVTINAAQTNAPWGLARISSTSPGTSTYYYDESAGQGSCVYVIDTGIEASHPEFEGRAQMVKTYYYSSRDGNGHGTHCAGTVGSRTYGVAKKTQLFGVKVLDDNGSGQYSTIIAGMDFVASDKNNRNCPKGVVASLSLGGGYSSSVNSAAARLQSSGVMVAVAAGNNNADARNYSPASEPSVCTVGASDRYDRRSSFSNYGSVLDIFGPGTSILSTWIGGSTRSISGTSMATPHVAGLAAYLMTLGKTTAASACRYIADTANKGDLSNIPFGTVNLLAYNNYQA
Caspase-1, sequence (P29466 120-297 limits assumed): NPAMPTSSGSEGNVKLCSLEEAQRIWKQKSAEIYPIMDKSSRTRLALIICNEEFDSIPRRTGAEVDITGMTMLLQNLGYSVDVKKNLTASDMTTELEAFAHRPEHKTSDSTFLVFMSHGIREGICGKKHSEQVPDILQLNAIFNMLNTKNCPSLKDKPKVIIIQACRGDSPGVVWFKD
Caspase-1, sequence (P29466 317-404 limits assumed): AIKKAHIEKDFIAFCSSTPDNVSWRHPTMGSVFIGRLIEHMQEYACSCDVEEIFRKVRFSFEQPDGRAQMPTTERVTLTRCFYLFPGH
Caspase-5, sequence (P51878 137-327 limits assumed): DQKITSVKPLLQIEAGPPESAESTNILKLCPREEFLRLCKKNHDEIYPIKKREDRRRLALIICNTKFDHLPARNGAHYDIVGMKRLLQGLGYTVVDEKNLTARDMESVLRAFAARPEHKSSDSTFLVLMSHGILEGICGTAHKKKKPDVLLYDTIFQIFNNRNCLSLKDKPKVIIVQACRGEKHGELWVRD
Caspase-5, sequence (P51878 347-434 limits assumed): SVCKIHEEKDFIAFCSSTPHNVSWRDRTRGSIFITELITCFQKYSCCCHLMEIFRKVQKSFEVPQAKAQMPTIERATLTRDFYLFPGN
Neutrophil elastase, sequence (P08246 whole entry): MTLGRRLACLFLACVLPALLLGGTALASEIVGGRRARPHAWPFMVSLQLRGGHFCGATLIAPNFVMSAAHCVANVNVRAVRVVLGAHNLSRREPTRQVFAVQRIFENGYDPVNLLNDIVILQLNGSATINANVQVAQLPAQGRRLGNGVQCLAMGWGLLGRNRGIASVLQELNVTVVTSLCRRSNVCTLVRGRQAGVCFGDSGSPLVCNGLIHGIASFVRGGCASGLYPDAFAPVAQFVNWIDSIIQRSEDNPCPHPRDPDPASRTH

SMILES | Activity (J774 [1]) | IC50 [3] [nM] | IC50 (Cathepsin L2) [nM] | IC50 (Pro-cathepsin H) [nM] | IC50 (Cathepsin S) [nM] | IC50 (Cruzipain [4]) [nM] | IC50 (Cruzipain [5]) [nM] | IC50 (Cathepsin Z) [nM] | Activity (Trypanosoma cruzi [6]) | IC50 (Procathepsin L) [nM] | IC50 (Cathepsin K) [nM] | IC50 (Papain) [nM] | Activity (Canis familiaris) | Activity (Mus musculus) | IC50 [8] [nM] | Activity (Rattus norvegicus) | also measured
N#Cc1nc(Nc2cccc(Cl)c2)nc(NC2CCCC2)n1 | Toxic | 6 | 832 | 14500 | 6460 | 2 | 79 | 6460 | inactive | 309 | 17.4 | 513 | Non-toxic | Non-toxic | > 100000 | Non-toxic | IC50 [2]: 851 nM; IC50 (Caspase-6): 5130 nM; IC50 (Caspase-14): 14100 nM; Activity (Trypanosoma cruzi [7]): inactive
CCn1cnc2c(Nc3cc(F)cc(F)c3)nc(C#N)nc21 | – | < 6 | 240 | 126 | 15.8 | 0.2 | 10 | 933 | – | 117 | 23.4 | 44.7 | Non-toxic | Non-toxic | 6000 | Non-toxic | Activity (Trypanosoma cruzi [9]): inactive; IC50 (Dipeptidyl peptidase 1): 34.7 nM; IC50 [10]: 74100 nM; pIC50 [11]: 4.19; IC50 (Cathepsin B): 10700 nM; IC50 [12]: 72400 nM; IC50 (Proteinase K): 74100 nM; IC50 (Kallikrein-4): 14500 nM; IC50 (Beta-secretase 1): 63100 nM; IC50 (Caspase-4): 33100 nM
N#Cc1nc(Nc2cc(F)cc(F)c2)nc(NC2CCCC2)n1 | Toxic | 5 | 182 | 16200 | 5620 | 4 | 63 | 3160 | inactive | 204 | 20.4 | 389 | Non-toxic | Non-toxic | 4000 | Non-toxic | IC50 [2]: 1290 nM; IC50 (Caspase-5): 13500 nM; IC50 (Cathepsin B): 10000 nM; IC50 (Caspase-6): 3550 nM; IC50 (Caspase-14): 9120 nM; Activity (J774 [13]): Toxic; IC50 (Caspase-4): 8130 nM
N#Cc1nc(Nc2cccc(Br)c2)nc(NC2CCCC2)n1 | Toxic | 6 | – | – | – | 2 | 100 | – | inactive | – | – | – | – | – | > 100000 | – | Activity (J774 [13]): Toxic
N#Cc1nc(Nc2cc(F)cc(F)c2)c2ncn(CC(F)F)c2n1 | – | – | – | – | – | – | 13 | – | – | 7940 | – | – | – | – | – | – | IC50 (Cathepsin G): 148000 nM; pIC50 [14]: 4.19; IC50 (Neutrophil elastase): 85100 nM
N#Cc1nc(N)nc(N(c2ccccc2)c2ccccc2)n1 | – | > 10000 | – | – | – | 70 | – | – | – | – | – | – | – | – | > 1000 | – | Ki (Cruzipain [15]): 180 nM
CCNc1nc(C#N)nc2c1ncn2-c1cc(F)cc(F)c1 | – | – | 70800 | 646 | 105 | – | 251 | 316 | – | 562 | 50.1 | 33.1 | Non-toxic | Non-toxic | – | Non-toxic | IC50 (Dipeptidyl peptidase 1): 589 nM; IC50 (Caspase-1): 70800 nM; IC50 [12]: 135000 nM; pIC50 [16]: 4.3; IC50 (Kallikrein-4): 178000 nM

Reference: ChEMBL document CHEMBL1156759, “Identification and optimization of inhibitors of Trypanosomal cysteine proteases: cruzain, rhodesain, and TbCatB” (J Med Chem, 2010)
